Screening results from PubChem BioAssay.
WT yeast gro inh: growth inhibition of WT strain, primary screen, mitochondrial fusion inhibitor project, WT and mutant strains, chemical genetic; mitochondrial fusion phenotypic screen; inhibition, % at 10 µM; 190,000 tested, 2.1% active; in the data active = inhibition above about 58%; tested in S. cerevisiae
RAM inhibit: inhibitors of the yeast RAM network, primary screen, dse1pr::URA3 reporter, 5-FOA selection | AID 868, 2007 | 190,000 tested, 1.8% active | inhibition, % at 50 µM | S. cerevisiae dse1pr::URA3 reporter, 5-FOA growth OD615, 2 d; analog-sensitive cbk1-as2 kinase mutant strain;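 active = inhibition above a set limit, 3 SD over mean compound inhibition, cut at about 8.4% in these data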;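 note: 0% = DMSO-only wells with no growth and 100% = 10 µM 1-NA-PP1 full growth; inhibition rescues growth on 5-FOA so higher OD means more RAM inhibition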
Yeast life ext: compounds extending yeast replicative lifespan, primary screen, S. cerevisiae, OD615; inhibition of the nicotinamide effect, % at 10 µM; S. cerevisiae growth with nicotinamide; deaD strain in restrictive glucose medium; AID 775, 2007; 130,000 tested, 0.68% active;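 active = inhibition above a set limit, placed 3 SD over the median of all compounds, cut at about 26% in these data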;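 note: 0% = nicotinamide-treated wells and 100% = cells grown without nicotinamide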
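Material: Modified budding yeast, DeaD strain | Medium: Restrictive glucose medium | Probe or stimulus: 1.5 mM nicotinamide | Dosing: Single dose 10 µM compound, 0.25% DMSO | Times: 48 h at 30 °C | Technique: OD615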
Measles CPE: compounds protecting cells from measles virus cytopathic effect, primary screen, measles RdRp inhibitor project, single point, MLSMR library, absorbance | 140,000 tested, 1.5% active | Measles virus-infected cells, CPE protection | protection (pct of control), % at 4 µM; in the data active = protection mostly above about 24%, no sharp cut-off; inactive = mostly below about 26%
DAT uptake mod: changed hDAT dopamine uptake under cocaine IC80, either direction, primary screen, cocaine antagonist project, cell-based, LLC-PK1 hDAT, [14C]-dopamine uptake, MLSMR | Sodium-dependent dopamine transporter (Homo sapiens), Q01959 | LLC-PK1 hDAT cells, [14C]-dopamine uptake with cocaine IC80; actives deviate in either direction | B-score at 10 µM | 110,000 tested, 1.3% active | AID 449768, 2010;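 active = Z score or B-score, a plate-position-corrected score, falls beyond the plate's 99.7% confidence bounds, in either direction; inactive = both scores lie inside the 99.7% bounds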;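 note: scored against the spread of the other compound wells on the same plate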
Target sequence (Q01959 whole entry, looked up): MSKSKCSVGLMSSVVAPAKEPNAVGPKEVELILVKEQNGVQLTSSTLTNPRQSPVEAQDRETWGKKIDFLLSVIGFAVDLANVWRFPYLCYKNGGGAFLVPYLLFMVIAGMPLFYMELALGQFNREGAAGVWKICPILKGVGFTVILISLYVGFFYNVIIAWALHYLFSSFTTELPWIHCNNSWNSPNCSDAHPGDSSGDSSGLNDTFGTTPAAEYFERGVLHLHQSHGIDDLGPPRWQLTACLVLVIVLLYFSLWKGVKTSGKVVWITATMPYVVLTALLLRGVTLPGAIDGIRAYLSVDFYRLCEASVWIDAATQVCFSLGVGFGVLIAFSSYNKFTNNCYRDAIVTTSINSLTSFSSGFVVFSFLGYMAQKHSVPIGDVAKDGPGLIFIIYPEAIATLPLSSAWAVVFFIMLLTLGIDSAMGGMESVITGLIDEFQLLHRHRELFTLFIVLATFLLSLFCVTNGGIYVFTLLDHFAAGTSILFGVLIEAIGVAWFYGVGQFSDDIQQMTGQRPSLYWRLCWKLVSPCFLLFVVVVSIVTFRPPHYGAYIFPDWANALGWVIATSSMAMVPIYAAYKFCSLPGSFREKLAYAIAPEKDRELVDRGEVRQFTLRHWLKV
BB579 growth dn: growth inhibitors of yeast BB579 in restrictive medium, primary screen, yeast lifespan-shortening project, S. cerevisiae | OD615, 48 h | inhibition, % at 10 µM | 140,000 tested, 0.51% active | AID 804, 2007;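 active = inhibition above a set limit, 3 SD over the mean compound inhibition, cut at about 44% in these data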
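Material: Saccharomyces cerevisiae DeaD strain BB579, replicative lifespan model yeast; buffer or medium: CSMM-D restrictive synthetic medium containing dextrose (glucose); compound: 10 µM single dose, DMSO 0.25%; timing: 48 h compound exposure at 30 °C after 4 h preincubation; signal: turbidity as optical density at 615 nm; benchmarks: positive control amphotericin B 10 µg/mL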
* hit, by the source's call; nt = not tested or not shown. Most compounds without a hit are left out; they make up all but 6.1% or so of the library.

SMILES	WT yeast gro inh	RAM inhibit	Yeast life ext	Measles CPE	DAT uptake mod	BB579 growth dn
CCCc1cc(=O)[nH]c(SCC(=O)Nc2ccc(Br)cc2Br)n1	-15	-1	nt	nt	nt	nt
Cc1nc2ccc(S(=O)(=O)NCC(=O)Nc3cccc(F)c3)cc2s1	-1	2	nt	nt	nt	nt
O=C1c2cnc3nc(SCc4ccccc4)nn3c2CC2c3ccccc3CCN12 (stereo unspecified)	80*	4	-3	12	-0.22	1
CCn1cc([N+](=O)[O-])c(C(=O)N2N=C(c3ccccc3)CC2c2ccc([N+](=O)[O-])cc2)n1 (stereo unspecified)	-4	2	-7	27*	nt	-22
CCOC(=O)C1(C)NC(c2cccs2)C2C(=O)N(c3ccc(C)cc3)C(=O)C21 (stereo unspecified)	11	0	nt	nt	nt	nt
O=c1cc(NCc2ccccc2)nc2n1CCCS2	-4	0	2	10	nt	-46
Cc1ccsc1/C=C/c1ccc2cccc(O)c2n1	16	1	-6	10	-2.3	17
Cc1cc(C)n(-c2cc(C(=O)O)cc(C(=O)O)c2)n1	-10	1	nt	nt	nt	nt
CSCCC(NS(=O)(=O)c1ccc(Cl)cc1)C(=O)OCC(=O)c1ccc(F)cc1 (stereo unspecified)	-2	8	36*	16	nt	-25
O=C(N=Nc1c(O)n(Cc2ccccc2)c2ccccc12)c1cc2ccccc2cc1O	70*	3	-4	7	nt	-46
CCN(CC)c1ccc(C2C(C(=O)OCCOC(C)C)=C(C)NC3=C2C(=O)CCC3)cc1 (stereo unspecified)	5	-1	-31	2	2.4	9
CC(C)Cc1nc(N2CCN(C(=O)c3ccccc3)CC2)c(C#N)c2c1CCC2	73*	4	-21	11	0.068	-18
COC(=O)c1cccc(NC(=O)CN2CCN(Cc3ccccc3)CC2)c1	6	-1	-10	12	0.71	-23
O=C1/C(=C\c2ccc3ccccc3c2)CCCc2ccccc21	49	11*	nt	7	-0.16	-15
O=C1C2C(c3ccccc3)C=CC(c3ccccc3)C2C(=O)N1c1ccccn1 (stereo unspecified)	10	0	30*	25	nt	-57
Cc1cccc(NC(=O)c2ccc(S(=O)(=O)N(C)C)cc2)c1	5	-1	-11	2	3.1*	-1
O=C(Cc1c(F)cccc1Cl)NCCCn1ccnc1	9	0	-8	45*	-0.17	-7
O=C1C2CCCCC2C(=O)N1c1ccc(NC2CCCCC2)c([N+](=O)[O-])c1 (stereo unspecified)	16	4	-1	4	nt	-31
CCOC(=O)N1CCC(NC(=O)c2cn(-c3ccc(OC)cc3)c(=O)c3ccccc23)CC1	-5	1	-9	7	2.2*	-76
C=CCc1c(C)[nH]c2c(OC)cccc2c1=S	67*	1	nt	nt	nt	nt
O=C(NC(=S)Nc1ccc(S(=O)(=O)N2CCCCC2)cc1)c1cccs1	26	7	-1	13	nt	-37
CCc1ccccc1NC(=O)C1C(c2ccccc2)C1(Cl)Cl (stereo unspecified)	81*	3	-4	13	-0.31	-38
CCOC(=O)c1c(C)[nH]c(N=Nc2ccc(C)cc2C)c1C	7	6	-13	21	-0.77	-13
NC(=O)c1cccc(C(N)=O)n1	-14	-2	nt	nt	nt	nt
COC(=O)C1=C(C)N(CCc2cc(OC)c(OC)c(OC)c2)C(=O)N[C@H]1c1cccs1	20	2	-1	8	nt	-33
SMILES	WT yeast gro inh	RAM inhibit	Yeast life ext	Measles CPE	DAT uptake mod	BB579 growth dn
CC1C(=O)CC(c2ccccc2)N(C)C1c1ccccc1 (stereo unspecified)	23	0	-4	12	-0.34	-5
COc1ccccc1N1C(C)=CC(=C(C#N)c2nc3ccccc3s2)C=C1C	-9	8.5*	6	6	nt	-24
Cc1nn(Cc2ccccc2)c(C)c1N	-5	-2	0	9	nt	22
CCOC(=O)N1CCN(CC(O)COC2CC(C)CCC2C(C)C)CC1 (stereo unspecified)	77*	1	-17	6	0.35	-5
O=C(c1ccc(Cl)cc1)N1CCC(O)(CSc2ccccc2)CC1	16	0	13	4	1	-18
CCn1c(-c2ccc3ncccc3c2)n[nH]c1=S	10	1	-23	4	3.1*	-13
Cc1cc(C)nc(NC(=NCCc2c[nH]c3ccccc23)NC(=O)c2ccco2)n1	-6	9.8*	-21	6	1	-52
O=C(C1=C(Nc2ccccc2)c2ccccc2S(=O)(=O)N1)c1ccccc1	5	3	1	26*	nt	9
CCOC(=O)N1CCN(Cc2nc(N)nc(Nc3ccc(Cl)cc3)n2)CC1	-11	1	nt	nt	nt	nt
CN1c2ccccc2C(O)=C(C(=S)Nc2ccc(F)c(Cl)c2)S1(=O)=O	13	6	-12	41*	2	-37
O=C(c1sc(N2CCOCC2)nc1-c1ccccc1)N1CCCCC1	23	1	1	10	nt	-17
COC(=O)c1cc2sccc2n1CC(=O)N(C)c1ccccc1	-21	2	nt	nt	nt	nt
CC1=C(C(=O)OCc2ccccc2)C(c2ccc(-c3ccccc3)cc2)NC(=O)N1CCCCCC(=O)O (stereo unspecified)	53	11*	20	6	1.6	-40
Cc1ccc(C(=O)O)cc1NC(=S)NC(=O)c1ccc(-c2ccccc2)cc1	7	4	nt	nt	nt	nt
Cc1[nH]c2ccccc2c1/C=N/Nc1ccccc1[N+](=O)[O-]	17	8.8*	nt	nt	nt	nt
CC1CCCN(S(=O)(=O)c2ccc(S(=O)(=O)N3CCCN(Cc4ccccc4)C3)cc2)C1 (stereo unspecified)	nt	nt	nt	nt	-0.52	nt
Cc1nn2c3ccccc3nc2c2ccccc12	nt	1	-12	14	-0.4	79*
Cc1cc(C)nc(NS(=O)(=O)c2ccc(NC(=O)CCN3C(=O)c4ccccc4C3=O)cc2)n1	15	0	38*	2	2.1	6
CCOc1cc(C(=O)Nc2ccc3c4c(cccc24)C(=O)N3CC)cc(OCC)c1OCC	-11	4	-8	6	0.48	-33
CC1=CC(=C(C#N)c2nc3ccccc3s2)C=C(C)N1c1ccc(F)cc1	4	3	6	2	nt	-9
CC(C)NS(=O)(=O)c1ccc(CCC(=O)Nc2cc(Cl)ccc2Oc2ccccc2)cc1	-9	8.8*	-8	7	0.88	-10
C=CCN(CC=C)C(=O)c1c(OC)cccc1OC	-7	0	-1	12	nt	-23
CC1CN(C(=O)COC(=O)c2cc(Cl)ccc2Cl)CC(C)O1 (stereo unspecified)	15	3	nt	nt	nt	nt
Cc1cccc2c1N(CCCOc1ccc(C(C)(C)C)cc1)C(=O)C2=O	97*	11*	4	19	-0.96	-21
Cn1c(-c2ccccc2)cnc1SCC(=O)N1CCCc2ccccc21	11	2	11	15	nt	-27
